Source: PubChem BioAssay (Broad Institute)
This is a sample that favours compounds with a hit; in the whole collection about 5.9% have one here.
IDH1 mut inh = IDH1 R132H (human) inhibition; IDH1 R132H reductase, diaphorase/resazurin fluorescence, 60 min; AID 624101; inhibition, % at 10 µM; 70,000 compounds, 0.18% hits; in the data active = inhibition above about 34%;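 also: 0% = DMSO and 100% = no enzyme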
Tcruzi prolif = T. cruzi proliferation inhibition. inhibition, % at 8.34 µM. T. cruzi beta-gal in NIH3T3, GalScreen luminescence, 90 h. AID 624255. 77,000 compounds, 5.9% hits;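 active = mean inhibition above about 93%, with at least 55% of replicates each passing it, limit read from the data, passing the limit was not always enough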
Pf Dd2 growth = P. falciparum Dd2 growth inhibition; SYBR Green, 72 h; stronger effect = lower value; activity change, % at 10 µM; 94,000 compounds, 2.3% hits; AID 1159554; in the data active = activity change below about -80%
GASC1 inh = inhibitors of human demethylase GASC-1 KDM4C; Q9H3R0; GST-KDM4C 2-372, H3K9me3 peptide, LANCE TR-FRET; inhibition, % at 12.5 µM; 96,000 compounds, 0.15% hits;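 active = mean replicate inhibition above about 25%, with at least 55% of replicates also reaching it, limit read from the data, passing the limit was not always enough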
Target sequence (Q9H3R0 2-372 limits assumed): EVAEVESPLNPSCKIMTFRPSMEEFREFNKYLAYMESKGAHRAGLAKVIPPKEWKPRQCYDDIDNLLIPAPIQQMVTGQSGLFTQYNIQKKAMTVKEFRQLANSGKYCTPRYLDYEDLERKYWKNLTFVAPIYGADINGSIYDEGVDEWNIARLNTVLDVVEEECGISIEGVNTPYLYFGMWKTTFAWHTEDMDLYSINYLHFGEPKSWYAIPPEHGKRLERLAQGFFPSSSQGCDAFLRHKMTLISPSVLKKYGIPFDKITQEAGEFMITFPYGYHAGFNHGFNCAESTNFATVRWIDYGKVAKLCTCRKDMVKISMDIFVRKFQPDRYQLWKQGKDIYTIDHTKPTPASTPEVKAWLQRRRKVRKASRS
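material = GST-tagged GASC-1 (JMJD2C) catalytic fragment, aa 2-372 | amount = enzyme final amount 10 nM | medium = HEPES buffer, pH 7.5, plus ascorbate | also added = H3K9me3 peptide substrate, Fe(II), 2-oxoglutarate | dosing = single dose | times = 30 min demethylation and 1 h detection at room temperature | detection = LANCE TR-FRET | read-out basis = Fall in 671/618 emission ratio as inhibition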
Numbers without * were called inactive; nt = not tested or not shown; ! = not confirmed by another sample.

SMILES	IDH1 mut inh	Tcruzi prolif	Pf Dd2 growth	GASC1 inh
CC(=O)c1ccc(OC(=O)CCCN2C(=O)c3ccccc3C2=O)cc1	0.5	nt	nt	nt
Cc1noc(C)c1S(=O)(=O)Nc1ccc2c(c1)C(=O)N([C@@H](C)CO)C[C@@H](C)[C@@H](CN(C)S(=O)(=O)c1ccc(Cl)cc1)OCCCC[C@H](C)O2	nt	61.0	-92.0*	-0.2
Cc1ccc(NC(=O)CNS(=O)(=O)c2ccccc2)cc1Cl	0.2	nt	nt	nt
Cc1ccccc1-c1ccc([C@@H]2[C@H](CO)N3CCCCN(S(=O)(=O)c4cn(C)cn4)C[C@@H]23)cc1	nt	62.6	8.9	0.7
C[C@H]1CN([C@@H](C)CO)C(=O)c2cc(C#Cc3ccccc3F)cnc2O[C@@H]1CN(C)C(=O)C1CCCCC1	-3.3	nt	-84.6*	-0.6
COc1ccc2nc(/N=C(/N)NC(=O)N3c4ccccc4Sc4ccccc43)nc(C)c2c1	-1.3	nt	nt	nt
Cc1c(Br)c([N+](=O)[O-])nn1C(C)C(=O)Nc1ccccc1C(F)(F)F (configuration not stated)	0.3	nt	nt	nt
C[C@@H]1CN([C@H](C)CO)S(=O)(=O)c2ccc(C#C[C@@H](C)O)cc2O[C@H]1CN(C)C(=O)Nc1ccccc1	nt	76.8	-92.2*	nt
C[C@@H]1CCCCO[C@H](CN(C)C(=O)Nc2ccccc2)[C@H](C)CN([C@H](C)CO)C(=O)c2cc(NC(=O)C3CCCCC3)ccc2O1	2.5	56.7	-86.6*	-0.6
CCCCCCCCC/C=C/CCCCC(=O)C1C(=O)CCC(O)C1=O (configuration not stated)	4.6	nt	nt	nt
CCCC(=O)N1CC2(C1)CN(S(=O)(=O)c1ccc(C)cc1)[C@@H](CO)c1[nH]c3cc(OC)ccc3c12	nt	nt	-87.4*	-0.1
COc1ccc(S(=O)(=O)N(C)C[C@H]2OCCCC[C@H](C)Oc3ccc(NC(=O)Nc4cccc5ccccc45)cc3C(=O)N([C@H](C)CO)C[C@H]2C)cc1	nt	80.3	-86.1*	-3.6
COc1ccccc1C#Cc1ccc2c(c1)[C@H]1NCC[C@H]1[C@@H](CO)N2	nt	nt	-87.0*	-1.5
CCOc1cccc2c(C)nc(Nc3nc4c(c(=O)[nH]3)CCCC4)nc12	2.1	nt	nt	nt
C[C@@H]1CCCCO[C@H](CN(C)Cc2ccc(C(F)(F)F)cc2)[C@@H](C)CN([C@@H](C)CO)C(=O)c2cc(NC(=O)Nc3ccc4c(c3)OCO4)ccc2O1	nt	78.2	-80.9*	-0.9
COc1ccc(CN(C)C[C@H]2OCCCC[C@H](C)Oc3ccc(NC(=O)Nc4ccc(F)cc4)cc3C(=O)N([C@@H](C)CO)C[C@H]2C)cc1	0.8	76.2	-82.8*	9.2
COc1ccc(S(=O)(=O)N(C)C[C@@H]2OCCCC[C@H](C)Oc3ccc(NC(=O)c4ccccc4)cc3C(=O)N([C@@H](C)CO)C[C@H]2C)cc1	-2.5	64.0	-84.2*	-1.3
C[C@H](CO)N1C[C@H](C)[C@@H](CN(C)C(=O)[C@H](C)c2ccccc2)OCc2ccccc2-c2c(n(C)c3ccccc23)C1=O	nt	nt	-93.8*	-1.6
C[C@@H]1CCCCO[C@@H](CN(C)S(=O)(=O)c2ccc(Cl)cc2)[C@H](C)CN([C@H](C)CO)C(=O)c2cc(NS(=O)(=O)c3ccccc3)ccc2O1	nt	103.8	-69.6	-0.6
C[C@H](CO)N1C[C@H](C)[C@H](CN(C)C(=O)CCC(F)(F)F)OCc2cn(nn2)CCCC1=O	nt	-4.1	10.4	9.5
COc1cccc(S(=O)(=O)Nc2ccc3c(c2)[C@@H]2C[C@H](CC(=O)NCc4ccc(Cl)cc4)O[C@@H](CO)[C@@H]2O3)c1	-0.1	66.4	-82.1*	-3.2
COc1ccc(CN(C)C[C@@H]2OCCCC[C@H](C)Oc3ccc(NC(=O)Nc4cccc5ccccc45)cc3C(=O)N([C@H](C)CO)C[C@H]2C)cc1	nt	105.6	-90.2*	nt
O=C(C[C@H]1CC[C@@H]2[C@H](COC[C@@H](O)CN2C(=O)Nc2ccc(F)cc2)O1)NCCc1ccncc1	nt	71.8	4.2	-2.2
COc1cc2c(cc1OC)CN(C(=O)CSc1ncnc3sc4c(c13)CCC(C)C4)CC2 (configuration not stated)	-0.3	nt	nt	nt
Cc1noc(C)c1S(=O)(=O)N(C)C[C@H]1OCc2ccccc2-c2c(n(C)c3ccccc23)C(=O)N([C@@H](C)CO)C[C@H]1C	-1.3	84.3	-88.7*	8.1
SMILES	IDH1 mut inh	Tcruzi prolif	Pf Dd2 growth	GASC1 inh
COC(=O)c1c(NC(=S)Nc2c(C)nn(Cc3c(F)c(F)c(F)c(F)c3F)c2C)sc(C)c1-c1ccccc1	0.2	nt	nt	nt
COc1cccc(CN(C)C[C@H]2OCc3ccccc3-c3c(n(C)c4ccccc34)C(=O)N([C@@H](C)CO)C[C@H]2C)c1	nt	nt	-86.5*	-3.2
C[C@@H]1CCCCO[C@H](CN(C)C(=O)Nc2ccc(C(F)(F)F)cc2)[C@H](C)CN([C@H](C)CO)C(=O)c2cc(NC(=O)Nc3ccc(F)cc3)ccc2O1	0.7	117.2*	-81.1*	0.5
Cc1ccc(-c2nn(CCC(=O)Nc3cccc(Cl)c3)c(=O)c3ccccc23)cc1	-0.7	nt	nt	nt
COc1ccc(CN(C)C[C@H]2Oc3ccc(NS(=O)(=O)c4ccc(OC)cc4)cc3CC(=O)N([C@H](C)CO)C[C@H]2C)cc1	nt	83.7	12.8	-0.2
COc1ccc(C#Cc2cnc3c(c2)C(=O)N([C@@H](C)CO)C[C@H](C)[C@@H](CN(C)C(=O)Nc2cccc(OC)c2)O3)cc1	nt	42.1	-5.4	-4.0
COc1ccc(S(=O)(=O)N(C)C[C@@H]2Oc3ncc(-c4cc5ccccc5o4)cc3C(=O)N([C@H](C)CO)C[C@@H]2C)cc1	-0.5	80.7	-85.9*	nt
C[C@H]1CN([C@@H](C)CO)C(=O)c2cc(NC(=O)Nc3cccc4ccccc34)ccc2O[C@H]1CN(C)Cc1ccc(-c2ccccc2)cc1	-1.3	80.6	-11.8	-4.5
CCCN(C)C[C@@H]1OCCCC[C@@H](C)Oc2ccc(NC(=O)c3ccccc3)cc2C(=O)N([C@H](C)CO)C[C@@H]1C	1.9	28.4	-83.0*!	-1.2
O=C(c1ccc(F)cc1)N1CCCCN2[C@H](CO)[C@@H](c3ccc(/C=C/c4ccccc4)cc3)[C@@H]2C1	nt	71.8	0.9	-1.2
CC(=O)c1ccc(NC(=O)CN(C)S(=O)(=O)c2ccc(Cl)cc2)cc1	0.0	nt	nt	nt
CCC(=O)N1[C@H](CO)[C@H](c2ccc(C3=CCCCC3)cc2)[C@H]1CNC1CCCC1	nt	nt	-89.8*	-2.7
C[C@@H]1CCCCO[C@H](CN(C)C(=O)CCC(F)(F)F)[C@@H](C)CN([C@H](C)CO)C(=O)c2cc(NC(=O)Nc3ccc4c(c3)OCO4)ccc2O1	0.7	87.8	-82.6*	-1.3
CCCNC(=O)N1[C@H](C#N)[C@H](c2ccc(-c3cccc(OC)c3)cc2)[C@H]1CO	nt	76.9	-84.5*	-0.2
COc1cc(C(=O)Nc2ccc(S(=O)(=O)Nc3ccccn3)cc2)cc(OC)c1OC	-0.2	nt	nt	nt
COc1ccc(NC(=O)N2CCCCN3[C@@H](CO)[C@H](c4ccc(C5=CCCCC5)cc4)[C@@H]3C2)cc1	nt	78.3	-10.2	1.2
O=C(C[C@@H]1CC[C@@H]2[C@H](COC[C@H](O)CN2S(=O)(=O)c2ccccc2)O1)NCc1ccc(-c2ccccc2)cc1	nt	52.3	-41.5	-1.2
O=C(CSc1n[nH]c(-c2ccccc2)n1)Nc1ccc(F)cc1	-0.3	nt	nt	nt
COc1ccc(NC(=O)Nc2ccc3c(c2)C(=O)N([C@@H](C)CO)C[C@H](C)[C@@H](CN(C)C(=O)Cc2ccccc2)OCCCC[C@@H](C)O3)cc1	2.2	68.3	-85.8*	-1.0
COc1ccc(NC(=O)CSC2CC(=O)N(c3ccccc3C)C2=O)cc1 (configuration not stated)	-0.2	nt	nt	nt
C[C@@H]1CCCCO[C@H](CN(C)C(=O)Nc2ccc3c(c2)OCO3)[C@H](C)CN([C@H](C)CO)C(=O)c2cc(NC(=O)C3CCCCC3)ccc2O1	nt	46.9	-86.0*	-2.0
